Data taken from ChEMBL document CHEMBL1145833, “Studies on the synthesis and biological properties of non-carrier-added [(125)I and (131)I]-labeled arylalkylidenebisphosphonates: potent bone-seekers for diagnosis and therapy of malignant osseous lesions” (J Med Chem, 2003).

What was measured:
Conditions in all cases: in vivo
[1] = species on record: Mus musculus; test: Distribution of compound in blood tissue of mice after 0.5 hr injection time was determined; format: ADME, organism-based
How it was run: (§1)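 Healthy athymic nude mice (balb/c nu/nu, 20–25 g, both sexes) received 50–400 KBq radioiodinated bisphosphonate in 100 µL phosphate buffer pH 6–7 by tail-vein injection. Three animals were sacrificed per time point. Tissues were excised, weighed and gamma-counted. Values are % injected dose per gram tissue, mean ± 1 SD, n = 3.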

[2] = species on record: Mus musculus; test: Distribution of compound in heart tissue of mice after 0.5 hr injection time was determined; format: ADME, organism-based; how it was run: as §1
[3] = species on record: Mus musculus; test: Distribution of compound in blood tissue of mice after 24 hr injection time was determined; format: ADME, organism-based; how it was run: as §1
[4] = species on record: Mus musculus; test: Distribution of compound in lungs tissue of mice after 24 hr injection time was determined; format: ADME, organism-based, Lung; how it was run: as §1
[5] = species on record: Mus musculus; test: Distribution of compound in kidneys tissue of mice after 24 hr injection time was determined; format: ADME, organism-based, Kidney; how it was run: as §1
[6] = species on record: Mus musculus; test: Distribution of compound in spleen tissue of mice after 2 hr injection time was determined; format: ADME, organism-based; how it was run: as §1
[7] = species on record: Mus musculus; test: Distribution of compound in heart tissue of mice after 5 hr injection time was determined; format: ADME, organism-based; how it was run: as §1
[8] = species on record: Mus musculus; test: Distribution of compound in thyroid tissue of mice after 24 h injection time was determined; format: ADME, organism-based, Thyroid gland
How it was run: (§2)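 Healthy athymic nude balb/c nu/nu mice (20–25 g) received 50–400 KBq radioiodinated bisphosphonate in 100 μL phosphate buffer, pH 6–7, by tail-vein injection. Three animals were sacrificed per time point. Thyroid-containing tissue was excised, weighed and gamma-counted. Values are % of injected dose, mean ± 1 SD of three mice.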

[9] = species on record: Mus musculus; test: Distribution of compound in stomach tissue of mice after 2 hr injection time was determined; format: ADME, organism-based; how it was run: as §1
[10] = species on record: Mus musculus; test: Distribution of compound in spleen tissue of mice after 24 hr injection time was determined; format: ADME, organism-based; how it was run: as §1
[11] = species on record: Mus musculus; test: Distribution of compound in spleen tissue of mice after 5 h injection time was determined; format: ADME, organism-based; how it was run: as §1
[12] = species on record: Mus musculus; test: Distribution of compound in intestine tissue of mice after 24 hr injection time was determined; format: ADME, organism-based; how it was run: as §1
[13] = species on record: Mus musculus; test: Distribution of compound in lungs tissue of mice after 5 hr injection time was determined; format: ADME, organism-based, Lung; how it was run: as §1
[14] = species on record: Mus musculus; test: Distribution of compound in heart tissue of mice after 2 hr injection time was determined; format: ADME, organism-based; how it was run: as §1
[15] = species on record: Mus musculus; test: Distribution of compound in stomach tissue of mice after 5 hr injection time was determined; format: ADME, organism-based; how it was run: as §1
[16] = species on record: Mus musculus; test: Distribution of compound in liver tissue of mice after 5 hr injection time was determined; format: ADME, organism-based; how it was run: as §1
[17] = species on record: Mus musculus; test: Distribution of compound in lungs tissue of mice after 2 hr injection time was determined; format: ADME, organism-based, Lung; how it was run: as §1
[18] = species on record: Mus musculus; test: Distribution of compound in kidneys tissue of mice after 5 hr injection time was determined; format: ADME, organism-based, Kidney; how it was run: as §1
[19] = species on record: Mus musculus; test: Distribution of compound in skull tissue of mice after 0.5 hr injection time was determined; format: ADME, organism-based; how it was run: as §1
[20] = species on record: Mus musculus; test: Distribution of compound in femur tissue of mice after 24 hr injection time was determined; format: ADME, organism-based; how it was run: as §1
[21] = species on record: Mus musculus; test: Distribution of compound in kidneys tissue of mice after 0.5 hr injection time was determined; format: ADME, organism-based, Kidney; how it was run: as §1
[22] = species on record: Mus musculus; test: Distribution of compound in blood tissue of mice after 2 hr injection time was determined; format: ADME, organism-based; how it was run: as §1
[23] = species on record: Mus musculus; test: Distribution of compound in skull tissue of mice after 24 hr injection time was determined; format: ADME, organism-based; how it was run: as §1
[24] = species on record: Mus musculus; test: Distribution of compound in intestine tissue of mice after 2 hr injection time was determined; format: ADME, organism-based; how it was run: as §1
[25] = species on record: Mus musculus; test: Distribution of compound in thyroid tissue of mice after 5 h injection time was determined; format: ADME, organism-based, Thyroid gland; how it was run: as §2
[26] = species on record: Mus musculus; test: Distribution of compound in femur tissue of mice after 5 hr injection time was determined; format: ADME, organism-based; how it was run: as §1
[27] = species on record: Mus musculus; test: Distribution of compound in intestine tissue of mice after 0.5 hr injection time was determined; format: ADME, organism-based; how it was run: as §1
[28] = species on record: Mus musculus; test: Distribution of compound in thyroid tissue of mice after 0.5 hr injection time was determined; format: ADME, organism-based, Thyroid gland; how it was run: as §2
[29] = species on record: Mus musculus; test: Distribution of compound in femur tissue of mice after 2 hr injection time was determined; format: ADME, organism-based; how it was run: as §1
[30] = species on record: Mus musculus; test: Distribution of compound in blood tissue of mice after 5 h injection time was determined; format: ADME, organism-based; how it was run: as §1
[31] = species on record: Mus musculus; test: Distribution of compound in skull tissue of mice after 5 h injection time was determined; format: ADME, organism-based; how it was run: as §1
[32] = species on record: Mus musculus; test: Distribution of compound in spleen tissue of mice after 0.5 hr injection time was determined; format: ADME, organism-based; how it was run: as §1
[33] = species on record: Mus musculus; test: Distribution of compound in kidneys tissue of mice after 2 hr injection time was determined; format: ADME, organism-based, Kidney; how it was run: as §1
[34] = species on record: Mus musculus; test: Distribution of compound in stomach tissue of mice after 0.5 hr injection time was determined; format: ADME, organism-based; how it was run: as §1
[35] = species on record: Mus musculus; test: Distribution of compound in skull tissue of mice after 2 hr injection time was determined; format: ADME, organism-based; how it was run: as §1
[36] = species on record: Mus musculus; test: Distribution of compound in liver tissue of mice after 24 hr injection time was determined; format: ADME, organism-based; how it was run: as §1
[37] = species on record: Mus musculus; test: Distribution of compound in liver tissue of mice after 0.5 hr injection time was determined; format: ADME, organism-based; how it was run: as §1
[38] = species on record: Mus musculus; test: Distribution of compound in stomach tissue of mice after 24 hr injection time was determined; format: ADME, organism-based; how it was run: as §1
[39] = species on record: Mus musculus; test: Distribution of compound in liver tissue of mice after 2 h injection time was determined; format: ADME, organism-based; how it was run: as §1
[40] = species on record: Mus musculus; test: Distribution of compound in intestine tissue of mice after 5 hr injection time was determined; format: ADME, organism-based; how it was run: as §1
[41] = species on record: Mus musculus; test: Distribution of compound in lungs tissue of mice after 0.5 h injection time was determined; format: ADME, organism-based, Lung; how it was run: as §1
[42] = species on record: Mus musculus; test: Distribution of compound in femur tissue of mice after 0.5 hr injection time was determined; format: ADME, organism-based; how it was run: as §1
[43] = species on record: Mus musculus; test: Distribution of compound in heart tissue of mice after 24 hr injection time was determined; format: ADME, organism-based; how it was run: as §1
[44] = species on record: Mus musculus; test: Distribution of compound in thyroid tissue of mice after 2 hr injection time was determined; format: ADME, organism-based, Thyroid gland; how it was run: as §2

O=P(O)(O)C(Cc1cccc(I)c1)P(=O)(O)O
Injected [1]: 2.22% | Injected [2]: 0.9% | Injected [3]: 0.03% | Injected [4]: 0.06% | Injected [5]: 1.06% | Injected [6]: 0.26% | Injected [7]: 0.07% | Injected [8]: 0.02% | Injected [9]: 1.12% | Injected [10]: 0.1% | Injected [11]: 0.12% | Injected [12]: 0.28% | Injected [13]: 0.1% | Injected [14]: 0.26% | Injected [15]: 0.23% | Injected [16]: 0.94% | Injected [17]: 0.35% | Injected [18]: 2.26% | Injected [19]: 10.28% | Injected [20]: 15.25% | Injected [21]: 8.23% | Injected [22]: 0.31% | Injected [23]: 7.13% | Injected [24]: 0.28% | Injected [25]: 0.06% | Injected [26]: 10% | Injected [27]: 0.37% | Injected [28]: 0.21% | Injected [29]: 21.16% | Injected [30]: 0.11% | Injected [31]: 6.16% | Injected [32]: 0.35% | Injected [33]: 3.68% | Injected [34]: 1.14% | Injected [35]: 7.64% | Injected [36]: 0.23% | Injected [37]: 2.98% | Injected [38]: 0.05% | Injected [39]: 2.14% | Injected [40]: 0.24% | Injected [41]: 1% | Injected [42]: 18.8% | Injected [43]: 0.04% | Injected [44]: 0.14%

O=P(O)(O)C(NCCc1cccc(I)c1)P(=O)(O)O
Injected [3]: 0.18% | Injected [4]: 0.67% | Injected [5]: 0.4% | Injected [8]: 0.02% | Injected [10]: 2.49% | Injected [12]: 0.1% | Injected [20]: 1.39% | Injected [23]: 0.91% | Injected [36]: 5.57% | Injected [38]: 0.07% | Injected [43]: 0.19%
